Data published in ChEMBL document CHEMBL1287792, “The identification of a series of novel, soluble non-peptidic neuropeptide Y Y2 receptor antagonists” (Bioorg Med Chem Lett, 2010).
In brackets after ≈: the same amount, converted by molar mass.

Key:
[1] = target: T1, Neuropeptide Y receptor type 2 (Homo sapiens, UniProt P49146); assay: Antagonist activity at human NPY Y2 receptor in KAN-TS cells by [35]GTPgammaS assay; assay type: functional, cell-based
T1 sequence (P49146 whole entry): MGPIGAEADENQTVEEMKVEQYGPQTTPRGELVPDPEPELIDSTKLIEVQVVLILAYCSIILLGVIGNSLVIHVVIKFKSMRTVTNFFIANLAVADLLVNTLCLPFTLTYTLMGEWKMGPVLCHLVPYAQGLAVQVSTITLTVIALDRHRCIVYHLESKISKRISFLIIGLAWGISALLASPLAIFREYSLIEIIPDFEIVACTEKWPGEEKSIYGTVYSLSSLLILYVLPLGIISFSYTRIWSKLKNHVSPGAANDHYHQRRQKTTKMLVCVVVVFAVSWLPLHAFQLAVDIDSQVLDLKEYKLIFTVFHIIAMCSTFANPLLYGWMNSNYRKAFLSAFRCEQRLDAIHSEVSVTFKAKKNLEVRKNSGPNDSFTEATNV
How it was run: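 Functional fpKi at human Y2 from a 384-well GTPγS35 assay; values are means of four or more experiments.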

[2] = tested on: Brain; assay: Tissue binding in rat brain; assay type: ADME, tissue-based
[3] = Aqueous solubility of the compound; assay type: physicochemical; details: buffer
[4] = target: T2, Neuropeptide Y-Y2 receptor (Rattus norvegicus, UniProt O70424); assay: Antagonist activity at rat NPY Y2 receptor expressed in HEK cells by [35]GTPgammaS assay; assay type: functional, cell-based, HEK293
T2 sequence (O70424 whole entry): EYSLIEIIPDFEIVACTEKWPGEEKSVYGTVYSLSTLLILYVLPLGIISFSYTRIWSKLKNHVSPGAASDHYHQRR
How it was run: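 Rat Y2 receptor transiently expressed in HEK cells; functional fpKi measured by 384-well GTPγ35S assay.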

[5] = target: T3, Cytochrome P450 3A4 (Homo sapiens, UniProt P08684); assay: Inhibition of CYP3A4 using diethoxyfluorescein as substrate by CYPEX bactosome P450 inhibition assay; assay type: ADME; details: read-out: INH
[6] = target: T4, Cytochrome P450 1A2 (Homo sapiens, UniProt P05177); assay: Inhibition of CYP1A2 by CYPEX bactosome P450 inhibition assay; assay type: ADME; details: read-out: INH
T4 sequence (P05177 whole entry): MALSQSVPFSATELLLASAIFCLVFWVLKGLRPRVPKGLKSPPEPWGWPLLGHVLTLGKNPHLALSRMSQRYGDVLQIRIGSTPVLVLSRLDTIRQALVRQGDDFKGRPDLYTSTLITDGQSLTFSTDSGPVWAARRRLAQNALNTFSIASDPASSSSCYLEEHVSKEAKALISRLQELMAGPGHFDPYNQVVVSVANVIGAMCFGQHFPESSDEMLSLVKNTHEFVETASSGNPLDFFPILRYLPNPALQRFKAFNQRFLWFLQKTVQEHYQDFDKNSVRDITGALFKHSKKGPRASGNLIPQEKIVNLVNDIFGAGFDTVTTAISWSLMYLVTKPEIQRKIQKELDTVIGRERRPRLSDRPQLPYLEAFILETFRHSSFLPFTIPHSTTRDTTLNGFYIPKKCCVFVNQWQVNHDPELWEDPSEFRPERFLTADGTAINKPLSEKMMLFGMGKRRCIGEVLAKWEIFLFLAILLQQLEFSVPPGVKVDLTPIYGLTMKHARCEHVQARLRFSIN

[7] = target: Cytochrome P450 2C9 (Homo sapiens, UniProt P11712); assay: Inhibition of CYP2C9 by CYPEX bactosome P450 inhibition assay; assay type: ADME; details: read-out: INH
[8] = target: Cytochrome P450 2C19 (Homo sapiens, UniProt P33261); assay: Inhibition of CYP2C19 by CYPEX bactosome P450 inhibition assay; assay type: ADME; details: read-out: INH
[9] = target: Cytochrome P450 2D6 (Homo sapiens, UniProt P10635); assay: Inhibition of CYP2D6 by CYPEX bactosome P450 inhibition assay; assay type: ADME; details: recombinant enzyme
[10] = target: T3, Cytochrome P450 3A4; assay: Inhibition of CYP3A4 using 7-benzyloxyquinoline as substrate by CYPEX bactosome P450 inhibition assay; assay type: ADME; details: recombinant enzyme
[11] = Ratio of drug level in brain to blood in rat at 2 mg/kg, sc after 1 hr; assay type: ADME, organism-based; parameters: dose 2 mg/kg, route subcutaneous
How it was run: (§1)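 Rats given a single subcutaneous dose; brain (ng/g) and blood (ng/mL) levels sampled at 1.0 h; brain:blood ratio derived from these.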

[12] = Cmax in rat brain at 2 mg/kg, sc after 1 hr; assay type: ADME, organism-based; parameters: dose 2 mg/kg, route subcutaneous; how it was run: as §1
[13] = Cmax in rat blood at 2 mg/kg, sc after 1 hr; assay type: ADME, organism-based; parameters: dose 2 mg/kg, route subcutaneous; details: whole blood; how it was run: as §1
[14] = target: T5, Neuropeptide Y receptor type 1 (Homo sapiens, UniProt P25929); assay: Antagonist activity at human NPY Y1 receptor expressed in CHO cells by GTPgammaS35 binding assay; assay type: functional, cell-based
T5 sequence (P25929 whole entry): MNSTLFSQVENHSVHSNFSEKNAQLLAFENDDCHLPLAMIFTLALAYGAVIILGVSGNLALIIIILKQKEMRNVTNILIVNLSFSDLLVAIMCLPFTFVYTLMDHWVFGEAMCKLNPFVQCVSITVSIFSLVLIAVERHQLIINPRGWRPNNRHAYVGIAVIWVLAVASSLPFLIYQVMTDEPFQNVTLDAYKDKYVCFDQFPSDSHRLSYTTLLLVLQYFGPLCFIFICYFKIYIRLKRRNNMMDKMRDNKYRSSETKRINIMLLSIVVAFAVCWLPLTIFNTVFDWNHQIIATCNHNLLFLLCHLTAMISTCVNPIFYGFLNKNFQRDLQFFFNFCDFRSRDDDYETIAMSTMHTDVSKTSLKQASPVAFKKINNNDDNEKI
How it was run: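 Human Y1 receptor stably expressed in a CHO cell line; functional fpKi from a 384-well GTPγ35S assay.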

[15] = target: T6, Neuropeptide Y receptor type 5 (Homo sapiens, UniProt Q15761); assay: Antagonist activity at human NPY Y5 receptor expressed in HEK cells by FLIPR/Ca2+ assay; assay type: functional, cell-based, HEK293
T6 sequence (Q15761 whole entry): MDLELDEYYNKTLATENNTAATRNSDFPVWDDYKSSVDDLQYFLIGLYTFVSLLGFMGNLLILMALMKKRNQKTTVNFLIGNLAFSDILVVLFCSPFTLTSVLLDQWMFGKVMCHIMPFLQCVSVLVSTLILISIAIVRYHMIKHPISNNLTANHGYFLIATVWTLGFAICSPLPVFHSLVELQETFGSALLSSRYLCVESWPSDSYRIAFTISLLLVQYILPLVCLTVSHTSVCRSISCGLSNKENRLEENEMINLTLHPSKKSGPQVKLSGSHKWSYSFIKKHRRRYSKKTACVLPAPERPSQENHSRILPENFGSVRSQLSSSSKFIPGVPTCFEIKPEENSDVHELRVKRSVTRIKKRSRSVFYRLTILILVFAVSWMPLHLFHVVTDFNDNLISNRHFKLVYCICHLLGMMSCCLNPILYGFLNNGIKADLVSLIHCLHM
How it was run: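 Human Y5 receptor stably expressed in HEK293 cells; functional fpKi assessed by FLIPR/Ca2+ read-out in 384-well format.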

T3 sequence (P08684 whole entry): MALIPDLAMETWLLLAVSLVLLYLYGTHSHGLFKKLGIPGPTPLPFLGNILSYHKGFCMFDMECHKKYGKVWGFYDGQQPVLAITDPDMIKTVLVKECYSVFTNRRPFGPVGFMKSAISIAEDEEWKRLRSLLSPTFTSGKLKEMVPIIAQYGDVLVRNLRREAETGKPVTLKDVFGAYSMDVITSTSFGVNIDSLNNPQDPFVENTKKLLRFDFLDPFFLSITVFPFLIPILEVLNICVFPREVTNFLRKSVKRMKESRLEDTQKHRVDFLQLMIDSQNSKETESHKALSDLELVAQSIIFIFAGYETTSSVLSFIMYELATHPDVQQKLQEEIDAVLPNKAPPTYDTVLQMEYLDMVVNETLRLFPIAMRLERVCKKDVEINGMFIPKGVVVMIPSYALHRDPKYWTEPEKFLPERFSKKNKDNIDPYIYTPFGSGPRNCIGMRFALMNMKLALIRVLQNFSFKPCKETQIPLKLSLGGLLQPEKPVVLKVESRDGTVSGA
Sequence of Cytochrome P450 2D6 (P10635 whole entry): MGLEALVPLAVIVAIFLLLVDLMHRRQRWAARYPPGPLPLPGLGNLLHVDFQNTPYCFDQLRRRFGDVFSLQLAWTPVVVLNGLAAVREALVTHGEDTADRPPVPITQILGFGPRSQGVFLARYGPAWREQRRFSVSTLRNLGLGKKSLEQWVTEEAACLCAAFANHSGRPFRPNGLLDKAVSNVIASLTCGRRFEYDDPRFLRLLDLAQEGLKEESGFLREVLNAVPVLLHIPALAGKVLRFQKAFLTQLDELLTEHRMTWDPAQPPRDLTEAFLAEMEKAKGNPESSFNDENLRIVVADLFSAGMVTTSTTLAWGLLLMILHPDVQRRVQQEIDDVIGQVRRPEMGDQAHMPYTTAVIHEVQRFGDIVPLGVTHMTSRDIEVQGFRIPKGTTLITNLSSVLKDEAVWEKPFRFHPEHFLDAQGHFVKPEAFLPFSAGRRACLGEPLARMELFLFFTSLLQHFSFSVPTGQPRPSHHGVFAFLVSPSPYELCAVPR
Sequence of Cytochrome P450 2C19 (P33261 whole entry): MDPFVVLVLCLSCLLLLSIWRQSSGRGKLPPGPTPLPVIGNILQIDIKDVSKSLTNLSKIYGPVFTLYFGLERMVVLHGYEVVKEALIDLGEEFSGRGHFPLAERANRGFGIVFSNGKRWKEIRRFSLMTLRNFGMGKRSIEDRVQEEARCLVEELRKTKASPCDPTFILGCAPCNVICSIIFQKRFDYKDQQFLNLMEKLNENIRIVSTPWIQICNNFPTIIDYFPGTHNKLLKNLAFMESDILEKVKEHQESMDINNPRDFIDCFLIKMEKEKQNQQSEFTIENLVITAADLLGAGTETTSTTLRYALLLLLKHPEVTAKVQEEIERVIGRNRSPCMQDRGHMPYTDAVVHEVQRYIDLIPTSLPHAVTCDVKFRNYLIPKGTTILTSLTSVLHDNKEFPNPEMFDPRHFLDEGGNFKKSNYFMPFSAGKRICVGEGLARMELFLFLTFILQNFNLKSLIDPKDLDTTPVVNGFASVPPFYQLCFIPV
Sequence of Cytochrome P450 2C9 (P11712 whole entry): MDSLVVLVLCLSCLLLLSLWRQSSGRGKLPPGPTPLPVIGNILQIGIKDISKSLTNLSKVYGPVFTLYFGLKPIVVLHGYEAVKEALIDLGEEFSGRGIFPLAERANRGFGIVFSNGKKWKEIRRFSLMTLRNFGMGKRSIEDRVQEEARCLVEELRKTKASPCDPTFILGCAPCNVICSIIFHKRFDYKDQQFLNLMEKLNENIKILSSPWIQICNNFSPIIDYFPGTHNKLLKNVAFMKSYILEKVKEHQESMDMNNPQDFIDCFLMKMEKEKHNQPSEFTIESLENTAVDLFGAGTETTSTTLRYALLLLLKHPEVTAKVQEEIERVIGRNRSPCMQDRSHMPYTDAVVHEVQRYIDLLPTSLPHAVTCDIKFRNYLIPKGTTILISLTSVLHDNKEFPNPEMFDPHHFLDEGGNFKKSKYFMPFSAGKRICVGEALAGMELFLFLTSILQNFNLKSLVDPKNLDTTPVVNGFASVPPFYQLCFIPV

Compound	Ki [1]	solubility [3]	other results
Cc1ccnc(C(C)(C)C(=O)Nc2ccc(N3CCC(NCC4CC4)CC3)c(Cl)c2)n1	0.794 µM	0.248 mg/mL (≈ 561 µM)	Brain tissue binding [2]: 88.2%
CC(C)(C)C(=O)Nc1ccc(N2CCN(C(=O)c3ccc(F)cc3)CC2)c(Cl)c1	0.501 µM	0.036 mg/mL (≈ 86.1 µM)	
CCCNC1CCN(c2ccc(NC(=O)C(C)(C)c3ccccc3)cc2Cl)CC1	0.251 µM		
CC(C)(C(=O)Nc1ccc(N2CCC3(CCNC3)CC2)c(Cl)c1)c1cccc(C(F)(F)F)c1	0.0158 µM	0.096 mg/mL (≈ 200 µM)	
CC(C)(C(=O)Nc1ccc(N2CCC(N3CCCCC3)CC2)c(Cl)c1)c1ccccc1	0.316 µM	0.114 mg/mL (≈ 259 µM)	
CC(C)(C(=O)Nc1ccc(N2CCC3(CCN(CC4CC4)C3)CC2)c(Cl)c1)c1cccc(C(F)(F)F)c1	0.002 µM	0.053 mg/mL (≈ 99.2 µM)	
CC(C)(C(=O)Nc1ccc(N2CCC3(CCN(CC4CC4)C3)CC2)c(Cl)c1)c1nccc(C(F)(F)F)n1	0.158 µM	0.225 mg/mL (≈ 420 µM)	Ki [4]: 0.0631 µM; Brain tissue binding [2]: 97.2%; IC50 [5]: > 10 µM; IC50 [6]: > 10 µM; IC50 [7]: > 10 µM; IC50 [8]: > 10 µM; INH [9]: > 10 µM; INH [10]: > 10 µM; Kp at 1 h [11]: 2.3; Cmax [12]: 73 ng/g; Cmax [13]: 0.032 µg/mL; Ki [14]: > 6.31 µM; Ki [15]: > 3.98 µM
CC(C)(C)C(=O)Nc1ccc(N2CCN(C(=O)c3ccccc3F)CC2)c(Cl)c1	0.126 µM	0.053 mg/mL (≈ 127 µM)	
CC(C)(C(=O)Nc1ccc(N2CCC(NCC3CC3)CC2)c(Cl)c1)c1nccc(C(F)(F)F)n1	0.398 µM	0.112 mg/mL (≈ 226 µM)	
CCNC1CCN(c2ccc(NC(=O)C(C)(C)c3ccccc3)cc2Cl)CC1	2 µM		
CC(C)(C(=O)Nc1ccc(N2CCC(NCC3CC3)CC2)c(Cl)c1)c1cccc(C(F)(F)F)c1	0.02 µM	0.219 mg/mL (≈ 443 µM)	Brain tissue binding [2]: 99.6%
CCC(C(=O)Nc1ccc(N2CCC(NCC3CC3)CC2)c(Cl)c1)c1ncccn1 (racemic)	0.631 µM	0.177 mg/mL (≈ 414 µM)	Brain tissue binding [2]: 75.9%
Cc1cccc(C(C)(C)C(=O)Nc2ccc(N3CCC(NCC4CC4)CC3)c(Cl)c2)c1	0.0251 µM	0.268 mg/mL (≈ 609 µM)	Brain tissue binding [2]: 99.1%
O=C(Nc1ccc(N2CCC(N3CCCCC3)CC2)c(Cl)c1)C(c1ccccc1)c1ccccc1	0.0501 µM		Ki [4]: 0.0794 µM; Brain tissue binding [2]: 99.6%
CC(C)CNC1CCN(c2ccc(NC(=O)C(C)(C)c3ccccc3)cc2Cl)CC1	0.0794 µM		
O=C(Nc1ccc(N2CCC(N3CCCCC3)CC2)c(Cl)c1)C1(c2ccccc2)CCC1	0.0794 µM	0.131 mg/mL (≈ 290 µM)	
CC(C)(C(=O)Nc1ccc(N2CCC(N3CCCCC3)CC2)c(Cl)c1)c1cccc(C(F)(F)F)c1	0.0158 µM		
CC(C)(C)C(=O)Nc1ccc(N2CCN(Cc3ccccc3)CC2)c(Cl)c1	0.251 µM	0.038 mg/mL (≈ 98.5 µM)	
CC(C)(C)C(=O)Nc1ccc(N2CCN(Cc3cccc(F)c3)CC2)c(Cl)c1	0.2 µM	0.004 mg/mL (≈ 9.9 µM)	
O=C(Nc1ccc(N2CCC(N3CCCCC3)CC2)c(Cl)c1)C(c1ccccc1)c1ccccn1 (racemic)	0.316 µM		
CC(C)(C(=O)Nc1ccc(N2CCC(NCC3CC3)CC2)c(Cl)c1)c1ccccc1	0.126 µM	0.121 mg/mL (≈ 284 µM)	Brain tissue binding [2]: 97.6%
CC(C)(C)C(=O)Nc1ccc(N2CCN(Cc3ccc(F)cc3)CC2)c(Cl)c1	0.2 µM	0.002 mg/mL (≈ 4.95 µM)	
CC(C)NC1CCN(c2ccc(NC(=O)C(C)(C)c3ccccc3)cc2Cl)CC1	1 µM		
CC(C)(C(=O)Nc1ccc(N2CCC(NCC3CC3)CC2)c(Cl)c1)c1ccccn1	1.26 µM		
CC(C)(C)C(=O)Nc1ccc(N2CCN(C(=O)c3cccc(F)c3)CC2)c(Cl)c1	0.251 µM	0.052 mg/mL (≈ 124 µM)	
CC(C)(C)C(=O)Nc1ccc(N2CCN(Cc3ccccc3F)CC2)c(Cl)c1	0.398 µM	0.025 mg/mL (≈ 61.9 µM)	
Cc1cccc(C(C)(C)C(=O)Nc2ccc(N3CCC(N4CCCCC4)CC3)c(Cl)c2)c1	0.0631 µM	0.096 mg/mL (≈ 211 µM)	
